Results from ChEMBL document CHEMBL2311361, “Diminutive effect on T and B-cell proliferation of non-cytotoxic α-santonin derived 1,2,3-triazoles: a report” (Eur J Med Chem, 2013).

What was measured:
[1] = Cytotoxicity against in Balb/c mouse T cells at 10^-6 M after 48 hrs by MTT assay; type: cell-based; conditions: t-cell, 1 µM
In short: (§1)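 Spleens taken aseptically from Balb/c mice (18–22 g). Single-cell suspension made in incomplete RPMI, RBCs lysed with Tris-ammonium chloride, cells washed, resuspended in complete RPMI and checked for viability by trypan blue. Cells seeded at 1 × 10⁶ cells/mL. Compounds in DMSO tested at 1×10⁻⁴, 1×10⁻⁵ and 1×10⁻⁶ M, 48 h, 37 °C, 5% CO₂.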

[2] = Cytotoxicity against in Balb/c mouse T cells at 10^-4 M after 48 hrs by MTT assay; type: cell-based; conditions: t-cell, 100 µM; in short: as §1
[3] = Cytotoxicity against in Balb/c mouse B cells at 10^-5 M after 48 hrs by MTT assay; type: cell-based; conditions: 10 µM; in short: as §1
[4] = Immunostimulant activity in Balb/c mouse T cells assessed as inhibition of concanavalin A-induced cell proliferation at 10^-5 M after 48 hrs by MTT assay; type: functional; in short: as §1
[5] = Immunosuppressive activity in Balb/c mouse B cells assessed as inhibition of LPS-induced cell proliferation at 10^-5 M after 48 hrs by MTT assay; type: functional; in short: as §1
[6] = Immunostimulant activity in Balb/c mouse B cells assessed as inhibition of LPS-induced cell proliferation at 10^-4 M after 48 hrs by MTT assay; type: functional; in short: as §1
[7] = Cytotoxicity against in Balb/c mouse B cells at 10^-4 M after 48 hrs by MTT assay; type: cell-based; conditions: 100 µM; in short: as §1
[8] = Cytotoxicity against in Balb/c mouse T cells at 10^-5 M after 48 hrs by MTT assay; type: cell-based; conditions: t-cell, 10 µM; in short: as §1
[9] = Cytotoxicity against in Balb/c mouse B cells at 10^-6 M after 48 hrs by MTT assay; type: cell-based; conditions: 1 µM; in short: as §1
[10] = Immunosuppressive activity in Balb/c mouse B cells assessed as inhibition of LPS-induced cell proliferation at 10^-6 M after 48 hrs by MTT assay; type: functional; in short: as §1
[11] = Immunostimulant activity in Balb/c mouse T cells assessed as inhibition of concanavalin A-induced cell proliferation at 10^-4 M after 48 hrs by MTT assay; type: functional; conditions: Mus musculus, Balb/c, T-cell, 48 h; in short: as §1
[12] = Immunosuppressive activity in Balb/c mouse T cells assessed as inhibition of concanavalin A-induced cell proliferation at 10^-6 M after 48 hrs by MTT assay; type: functional; conditions: Mus musculus, Balb/c, T-cell, 48 h; in short: as §1
[13] = Immunosuppressive activity in Balb/c mouse B cells assessed as inhibition of LPS-induced cell proliferation at 10^-4 M after 48 hrs by MTT assay; type: functional; in short: as §1
[14] = Immunosuppressive activity in Balb/c mouse T cells assessed as inhibition of concanavalin A-induced cell proliferation at 10^-4 M after 48 hrs by MTT assay; type: functional; in short: as §1
[15] = Immunostimulant activity in Balb/c mouse B cells assessed as inhibition of LPS-induced cell proliferation at 10^-5 M after 48 hrs by MTT assay; type: functional; in short: as §1
[16] = Immunosuppressive activity in Balb/c mouse T cells assessed as inhibition of concanavalin A-induced cell proliferation at 10^-5 M after 48 hrs by MTT assay; type: functional; in short: as §1
[17] = Immunostimulant activity in Balb/c mouse B cells assessed as inhibition of LPS-induced cell proliferation at 10^-6 M after 48 hrs by MTT assay; type: functional; in short: as §1
[18] = Immunostimulant activity in Balb/c mouse T cells assessed as inhibition of concanavalin A-induced cell proliferation at 10^-6 M after 48 hrs by MTT assay; type: functional; in short: as §1

CC(=O)Nc1ccc(-n2nncc2COc2cc(C)c3c(c2C)[C@@H]2OC(=O)[C@@H](C)[C@@H]2CC3)cc1
Activity [1]: Toxic
Activity [2]: Toxic
Activity [3]: Non-toxic
inhibition at 10 µM [4]: 13.3%
inhibition at 10 µM [5]: 15%
inhibition at 100 µM [6]: 16.7%
Activity [7]: Toxic
Activity [8]: Non-toxic
Activity [9]: Toxic
inhibition at 1 µM [10]: 25%
inhibition at 100 µM [11]: 27.5%
inhibition at 1 µM [12]: 20%

Cc1cc(OCc2cnnn2/C=C/c2ccccc2)c(C)c2c1CC[C@H]1[C@H](C)C(=O)O[C@@H]21
Activity [1]: Non-toxic
Activity [2]: Non-toxic
Activity [3]: Non-toxic
inhibition at 100 µM [13]: 36.8%
Activity [7]: Non-toxic
Activity [8]: Non-toxic
Activity [9]: Non-toxic
inhibition at 100 µM [14]: 95.1%
inhibition at 1 µM [10]: 7.69%
inhibition at 10 µM [15]: 48.7%
inhibition at 10 µM [16]: 95.1%
inhibition at 1 µM [12]: 95.1%

Cc1cc(OCc2cnnn2-c2ccc(Cl)nc2)c(C)c2c1CC[C@H]1[C@H](C)C(=O)O[C@@H]21
Activity [1]: Toxic
Activity [2]: Non-toxic
Activity [3]: Non-toxic
inhibition at 10 µM [4]: 12.8%
inhibition at 10 µM [5]: 8.57%
inhibition at 1 µM [17]: 45.7%
inhibition at 100 µM [6]: 75.7%
Activity [7]: Non-toxic
Activity [8]: Non-toxic
Activity [9]: Toxic
inhibition at 100 µM [11]: 8.57%
inhibition at 1 µM [12]: 20.8%

Cc1cc(OCc2cnnn2-c2cccc([N+](=O)[O-])c2)c(C)c2c1CC[C@H]1[C@H](C)C(=O)O[C@@H]21
Activity [1]: Non-toxic
Activity [2]: Toxic
Activity [3]: Toxic
inhibition at 100 µM [6]: 36.8%
Activity [7]: Toxic
Activity [8]: Toxic
Activity [9]: Non-toxic
inhibition at 100 µM [14]: 95.1%
inhibition at 1 µM [10]: 24.8%
inhibition at 10 µM [15]: 0.85%
inhibition at 10 µM [16]: 93.9%
inhibition at 1 µM [12]: 93.9%

Cc1cc(OCc2cnnn2-c2ccc(-c3ccccc3)cc2)c(C)c2c1CC[C@H]1[C@H](C)C(=O)O[C@@H]21
Activity [1]: Non-toxic
Activity [2]: Toxic
Activity [3]: Non-toxic
inhibition at 10 µM [4]: 63.4%
inhibition at 10 µM [5]: 3.41%
inhibition at 1 µM [17]: 17.9%
inhibition at 100 µM [6]: 15.4%
Activity [7]: Toxic
Activity [8]: Non-toxic
Activity [9]: Non-toxic
inhibition at 1 µM [18]: 35.4%
inhibition at 100 µM [11]: 2.43%

Cc1cc(OCc2cnnn2-c2ccc(Br)cc2)c(C)c2c1CC[C@H]1[C@H](C)C(=O)O[C@@H]21
Activity [1]: Non-toxic
Activity [2]: Non-toxic
Activity [3]: Non-toxic
inhibition at 10 µM [4]: 2.43%
inhibition at 1 µM [17]: 26.5%
inhibition at 100 µM [13]: 15.4%
Activity [7]: Non-toxic
Activity [8]: Non-toxic
Activity [9]: Non-toxic
inhibition at 10 µM [15]: 36.8%
inhibition at 100 µM [11]: 48.8%
inhibition at 1 µM [12]: 1.21%

Cc1cc(OCc2cnnn2-c2ccccc2)c(C)c2c1CC[C@H]1[C@H](C)C(=O)O[C@@H]21
Activity [1]: Non-toxic
Activity [2]: Toxic
Activity [3]: Toxic
inhibition at 1 µM [17]: 30%
inhibition at 100 µM [6]: 1.42%
Activity [7]: Toxic
Activity [8]: Toxic
Activity [9]: Non-toxic
inhibition at 10 µM [15]: 8.57%
inhibition at 100 µM [11]: 97.1%
inhibition at 1 µM [12]: 21.4%

Cc1cc(OCc2cnnn2-c2ccc(F)cc2)c(C)c2c1CC[C@H]1[C@H](C)C(=O)O[C@@H]21
Activity [1]: Non-toxic
Activity [2]: Non-toxic
Activity [3]: Non-toxic
inhibition at 10 µM [4]: 44.3%
inhibition at 1 µM [17]: 11.4%
inhibition at 100 µM [13]: 2.85%
Activity [7]: Non-toxic
Activity [8]: Non-toxic
Activity [9]: Non-toxic
inhibition at 10 µM [15]: 10%
inhibition at 1 µM [18]: 12.8%
inhibition at 100 µM [11]: 70%

CCCOc1ccc(-n2nncc2COc2cc(C)c3c(c2C)[C@@H]2OC(=O)[C@@H](C)[C@@H]2CC3)cc1Cl
Activity [1]: Non-toxic
Activity [2]: Non-toxic
Activity [3]: Non-toxic
inhibition at 1 µM [17]: 41.4%
inhibition at 100 µM [6]: 21.4%
Activity [7]: Non-toxic
Activity [8]: Non-toxic
Activity [9]: Non-toxic
inhibition at 10 µM [15]: 12.8%
inhibition at 100 µM [11]: 7.14%
inhibition at 10 µM [16]: 27.1%
inhibition at 1 µM [12]: 7.14%

Cc1cc(OCc2cnnn2-c2ccc(Br)c3ccccc23)c(C)c2c1CC[C@H]1[C@H](C)C(=O)O[C@@H]21
Activity [1]: Non-toxic
Activity [2]: Toxic
Activity [3]: Toxic
inhibition at 10 µM [5]: 17.1%
inhibition at 1 µM [17]: 27.1%
inhibition at 100 µM [6]: 12.8%
Activity [7]: Toxic
Activity [8]: Toxic
Activity [9]: Non-toxic
inhibition at 100 µM [14]: 10%
inhibition at 1 µM [18]: 30%
inhibition at 10 µM [16]: 48.6%

COc1ccc(F)c(-n2nncc2COc2cc(C)c3c(c2C)[C@@H]2OC(=O)[C@@H](C)[C@@H]2CC3)c1Br
Activity [1]: Toxic
Activity [2]: Toxic
Activity [3]: Toxic
inhibition at 100 µM [13]: 24.3%
Activity [7]: Toxic
Activity [8]: Toxic
Activity [9]: Toxic
inhibition at 100 µM [14]: 45.7%
inhibition at 1 µM [10]: 1.42%
inhibition at 10 µM [15]: 1.42%
inhibition at 10 µM [16]: 37.1%
inhibition at 1 µM [12]: 14.3%

COc1ccc(-n2nncc2COc2cc(C)c3c(c2C)[C@@H]2OC(=O)[C@@H](C)[C@@H]2CC3)cc1OC
Activity [1]: Non-toxic
Activity [2]: Toxic
Activity [3]: Non-toxic
inhibition at 10 µM [4]: 15.8%
inhibition at 10 µM [5]: 0.85%
inhibition at 1 µM [17]: 15.4%
inhibition at 100 µM [6]: 12.8%
Activity [7]: Toxic
Activity [8]: Non-toxic
Activity [9]: Non-toxic
inhibition at 1 µM [18]: 75.6%
inhibition at 100 µM [11]: 90.2%

Cc1cc(OCc2cnnn2-c2cc(F)c(F)cc2Br)c(C)c2c1CC[C@H]1[C@H](C)C(=O)O[C@@H]21
Activity [1]: Toxic
Activity [2]: Toxic
Activity [3]: Toxic
inhibition at 10 µM [5]: 21.4%
inhibition at 100 µM [13]: 7.14%
Activity [7]: Toxic
Activity [8]: Toxic
Activity [9]: Toxic
inhibition at 100 µM [14]: 15.7%
inhibition at 1 µM [10]: 20%
inhibition at 1 µM [18]: 21.4%
inhibition at 10 µM [16]: 20%

C#CCOc1cc(C)c2c(c1C)[C@@H]1OC(=O)[C@@H](C)[C@@H]1CC2
Activity [1]: Toxic
Activity [2]: Non-toxic
Activity [3]: Non-toxic
inhibition at 10 µM [5]: 22.2%
inhibition at 100 µM [13]: 36.8%
Activity [7]: Non-toxic
Activity [8]: Non-toxic
Activity [9]: Toxic
inhibition at 100 µM [14]: 12.2%
inhibition at 1 µM [10]: 29.9%
inhibition at 1 µM [18]: 24.4%
inhibition at 10 µM [16]: 1.21%

Cc1cc(OCc2cnnn2-c2ccc3ccccc3c2)c(C)c2c1CC[C@H]1[C@H](C)C(=O)O[C@@H]21
Activity [1]: Non-toxic
Activity [2]: Toxic
Activity [3]: Non-toxic
inhibition at 10 µM [4]: 2.43%
inhibition at 10 µM [5]: 23.1%
inhibition at 1 µM [17]: 7.69%
inhibition at 100 µM [13]: 1.7%
Activity [7]: Toxic
Activity [8]: Non-toxic
Activity [9]: Non-toxic
inhibition at 1 µM [18]: 12.2%
inhibition at 100 µM [11]: 13.4%

COc1c(Br)cc(C)cc1-n1nncc1COc1cc(C)c2c(c1C)[C@@H]1OC(=O)[C@@H](C)[C@@H]1CC2
Activity [1]: Non-toxic
Activity [2]: Non-toxic
Activity [3]: Non-toxic
inhibition at 10 µM [4]: 7.14%
inhibition at 1 µM [17]: 27.1%
inhibition at 100 µM [6]: 15.7%
Activity [7]: Non-toxic
Activity [8]: Non-toxic
Activity [9]: Non-toxic
inhibition at 10 µM [15]: 28.6%
inhibition at 1 µM [18]: 5.71%
inhibition at 100 µM [11]: 5.71%
